Laboratory results: ChEMBL document CHEMBL4480457, “Dihydrophenanthrenes from Juncus effusus as Inhibitors of OAT1 and OAT3” (J Nat Prod, 2019)

Experiments:
[1] = biological target: T1, OAT1 (SLC22A6) (Homo sapiens, UniProt Q4U2R8); assay: Inhibition of OAT1 (unknown origin) expressed in HEK293 cells assessed as reduction in 6-CF uptake at 50 uM measured after 5 mins by fluorescence assay relative to control; format: cell-based; conditions: HEK293 cells expressing OAT1, probe 6-CF
T1 sequence (Q4U2R8 whole entry): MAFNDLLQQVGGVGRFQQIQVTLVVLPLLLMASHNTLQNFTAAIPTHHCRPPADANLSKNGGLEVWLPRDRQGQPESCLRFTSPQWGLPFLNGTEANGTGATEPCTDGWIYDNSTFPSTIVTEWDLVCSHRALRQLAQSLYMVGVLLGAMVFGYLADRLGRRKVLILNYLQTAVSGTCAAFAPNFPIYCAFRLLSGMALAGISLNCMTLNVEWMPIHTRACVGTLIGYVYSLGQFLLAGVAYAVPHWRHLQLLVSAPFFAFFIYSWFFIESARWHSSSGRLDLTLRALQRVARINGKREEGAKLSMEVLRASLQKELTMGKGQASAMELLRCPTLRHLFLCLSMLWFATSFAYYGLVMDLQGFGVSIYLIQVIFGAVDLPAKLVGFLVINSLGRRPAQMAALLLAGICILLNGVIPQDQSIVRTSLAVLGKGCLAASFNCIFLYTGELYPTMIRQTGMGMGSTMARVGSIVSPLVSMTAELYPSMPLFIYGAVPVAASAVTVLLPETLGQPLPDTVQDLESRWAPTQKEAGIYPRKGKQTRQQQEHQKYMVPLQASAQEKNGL
Outline: (§1)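 Transfected HEK293 cells stably expressing OAT1 or OAT3, maintained under hygromycin B selection, were seeded on poly-D-lysine plates and grown 24 h. Cells preincubated 5 min at 37 °C in Hepes uptake buffer (pH 7.2), then exposed 5 min to 4 μM 6-CF with compound at 50 μM. Ice-cold stop, PBS wash, Triton lysis. Fluorescence read at 485/528 nm, normalized to BCA protein, in triplicate.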

[2] = biological target: T2, OAT3 (Homo sapiens, UniProt Q8TCC7); assay: Inhibition of OAT3 (unknown origin) expressed in HEK293 cells assessed as reduction in 6-CF uptake at 50 uM measured after 5 mins by fluorescence assay relative to control; format: cell-based; conditions: HEK293 cells expressing OAT3, probe 6-CF; outline: as §1
T2 sequence (Q8TCC7 whole entry): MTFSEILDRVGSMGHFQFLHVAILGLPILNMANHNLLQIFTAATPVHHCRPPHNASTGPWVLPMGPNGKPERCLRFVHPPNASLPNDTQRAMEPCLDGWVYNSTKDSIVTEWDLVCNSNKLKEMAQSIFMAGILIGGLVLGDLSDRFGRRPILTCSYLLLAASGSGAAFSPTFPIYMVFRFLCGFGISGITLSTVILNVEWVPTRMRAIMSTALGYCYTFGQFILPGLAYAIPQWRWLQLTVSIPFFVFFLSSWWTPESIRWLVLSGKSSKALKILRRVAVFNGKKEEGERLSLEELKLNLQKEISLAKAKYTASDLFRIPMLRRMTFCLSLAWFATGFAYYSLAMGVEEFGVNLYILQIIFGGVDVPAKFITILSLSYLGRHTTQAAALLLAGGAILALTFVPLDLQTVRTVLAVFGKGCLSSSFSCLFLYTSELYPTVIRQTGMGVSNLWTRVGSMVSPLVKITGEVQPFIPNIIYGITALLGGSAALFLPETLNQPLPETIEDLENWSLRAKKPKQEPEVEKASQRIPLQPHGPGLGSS

[3] = biological target: T3, Solute carrier family 22 member 6 (Homo sapiens, UniProt Q4U2R8); assay: Inhibition of OAT1 (unknown origin) expressed in HEK293 cells assessed as reduction in 6-CF uptake measured after 5 mins by fluorescence assay; format: cell-based; conditions: for inhibition (INH): human, hek293, 5 min
T3 sequence (Q4U2R8 whole entry): T1 sequence (Q4U2R8 whole entry)
Outline: (§2)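 Uptake of 4 μM 6-CF measured over 5 min in stable OAT1- or OAT3-HEK293 cells, in pH 7.2 Hepes buffer at 37 °C with serial dilutions of compound. Lysate fluorescence (485/528 nm) normalized to protein, triplicate. IC50 obtained by nonlinear regression, reported as mean ± SEM.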

[4] = biological target: T4, Organic anion transporter 3 (Homo sapiens, UniProt Q8TCC7); assay: Inhibition of OAT3 (unknown origin) expressed in HEK293 cells assessed as reduction in 6-CF uptake measured after 5 mins by fluorescence assay; format: cell-based; conditions: for inhibition (INH): human, hek293, 5 min; outline: as §2
T4 sequence (Q8TCC7 whole entry): T2 sequence (Q8TCC7 whole entry)

[5] = Toxicity in Wistar rat at 10 mg/kg, po administered via gavage; format: organism-based; conditions: in vivo
Outline: (§3)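 Preliminary test in fasted rats: single oral gavage dose in 40% PEG-400, observed for toxic response.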

[6] = system: Rattus norvegicus; assay: In vivo inhibition of OAT1 and OAT3 in Wistar rat assesed as increase in furosemide AUC (0 to t) at 20 mg/kg, po administered via gavage pretreated for 5 mins followed by furosemide addition and measured within 90 mins by HPLC analysis; format: functional; design: scale not given: the % may be the effect or the level left
Outline: (§4)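 Rats (5 per group) fasted 12 h, then pretreated by oral gavage with test agent in 40% PEG-400 or vehicle. After 5 min, furosemide 10 mg/kg in saline given by tail vein injection. Orbital sinus blood taken at 2–120 min. Plasma extracted with MeCN containing warfarin internal standard. Furosemide quantified by C18 HPLC with UV detection at 280 nm. AUC0−t calculated.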

[7] = system: Rattus norvegicus; assay: In vivo inhibition of OAT1 and OAT3 in Wistar rat assesed as increase in furosemide AUC (0 to t) at 10 mg/kg, po administered via gavage pretreated for 5 mins followed by furosemide addition and measured within 30 mins by HPLC analysis; format: functional; design: scale not given: the % may be the effect or the level left; conditions: in the assay text read “at 20 mg/kg” for “at 10 mg/kg”; outline: as §4
[8] = system: Rattus norvegicus; assay: In vivo inhibition of OAT1 and OAT3 in Wistar rat assesed as increase in furosemide AUC (0 to t) at 10 mg/kg, po administered via gavage pretreated for 5 mins followed by furosemide addition and measured within 10 mins by HPLC analysis; format: functional; design: scale not given: the % may be the effect or the level left; conditions: in the assay text read “at 20 mg/kg” for “at 10 mg/kg”; outline: as §4
[9] = Toxicity in Wistar rat at 20 mg/kg, po administered via gavage; format: organism-based; conditions: in vivo; outline: as §3
[10] = system: Rattus norvegicus; assay: In vivo inhibition of OAT1 and OAT3 in Wistar rat assesed as increase in furosemide AUC (0 to t) at 20 mg/kg, po administered via gavage pretreated for 5 mins followed by furosemide addition and measured within 10 mins by HPLC analysis; format: functional; design: scale not given: the % may be the effect or the level left; outline: as §4
[11] = system: Rattus norvegicus; assay: In vivo inhibition of OAT1 and OAT3 in Wistar rat assesed as increase in furosemide AUC (0 to t) at 20 mg/kg, po administered via gavage pretreated for 5 mins followed by furosemide addition and measured within 30 mins by HPLC analysis; format: functional; design: scale not given: the % may be the effect or the level left; outline: as §4
[12] = system: Rattus norvegicus; assay: In vivo inhibition of OAT1 and OAT3 in Wistar rat assesed as increase in furosemide AUC (0 to t) at 10 mg/kg, po administered via gavage pretreated for 5 mins followed by furosemide addition and measured within 90 mins by HPLC analysis; format: functional; design: scale not given: the % may be the effect or the level left; outline: as §4

Compound: C=Cc1c(C(=O)O)ccc2c1CCc1c-2ccc(O)c1C
- inhibition at 5 min, 50 µM [1]: > 50%
- inhibition at 5 min, 50 µM [2]: > 50%
- IC50 [3]: 18.3 µM
- IC50 [4]: 1.1 µM
- inhibition (INH) [4]: Dose-dependent effect

Compound: CCCN(CCC)S(=O)(=O)c1ccc(C(=O)O)cc1 [PROBENECID]
- Activity [5]: Non-Toxic

Compound: COc1cc(C(=O)c2ccc(O)c(OC)c2)ccc1O
- inhibition at 5 min, 50 µM [1]: > 50%
- inhibition at 5 min, 50 µM [2]: > 50%
- IC50 [3]: 3.5 µM
- inhibition (INH) [3]: Dose-dependent effect
- IC50 [4]: 2.3 µM
- inhibition (INH) [4]: Dose-dependent effect

Compound: C=Cc1cc(O)cc2c1-c1ccc(O)c(C)c1CC2 [EFFUSOL]
- inhibition at 5 min, 50 µM [1]: > 50%
- inhibition at 5 min, 50 µM [2]: > 50%
- IC50 [3]: 23.3 µM
- IC50 [4]: 22.7 µM

Compound: C=Cc1cc(C(=O)O)cc2c1CCc1c-2ccc(O)c1C
- inhibition at 5 min, 50 µM [1]: < 50%
- inhibition at 5 min, 50 µM [2]: > 50%
- IC50 [4]: 2.8 µM
- inhibition (INH) [4]: Dose-dependent effect

Compound: COC(C)c1cc(O)cc2c1-c1ccc(O)c(C)c1CC2 (racemic)
- inhibition at 5 min, 50 µM [1]: > 50%
- inhibition at 5 min, 50 µM [2]: > 50%
- IC50 [3]: 43.1 µM
- IC50 [4]: 8.3 µM
- inhibition (INH) [4]: Dose-dependent effect

Compound: C=Cc1c(C)c(O)cc2c1-c1ccc(O)c(C)c1CC2
- inhibition at 5 min, 50 µM [1]: < 50%
- inhibition at 5 min, 50 µM [2]: > 50%
- IC50 [4]: 6.5 µM
- inhibition (INH) [4]: Dose-dependent effect

Compound: C=Cc1cc(C(=O)O)cc2c1-c1ccc(O)c(C)c1CC2
- inhibition at 5 min, 50 µM [1]: > 50%
- inhibition at 5 min, 50 µM [2]: > 50%
- IC50 [3]: 4.4 µM
- inhibition (INH) [3]: Dose-dependent effect
- IC50 [4]: 1.1 µM
- inhibition (INH) [4]: Dose-dependent effect

Compound: C=Cc1cc2c(cc1C(=O)O)CCc1c-2ccc(O)c1C
- Activity [6]: 66%
- Activity [7]: 62%
- Activity [8]: 70%
- inhibition at 5 min, 50 µM [1]: > 50%
- inhibition at 5 min, 50 µM [2]: > 50%
- Activity [9]: Non-Toxic
- Activity [10]: 70%
- IC50 [3]: 8.4 µM
- inhibition (INH) [3]: Dose-dependent effect
- Activity [11]: 62%
- Activity [12]: 66%
- IC50 [4]: 1.3 µM
- inhibition (INH) [4]: Dose-dependent effect
